According to ChEMBL document CHEMBL2417455, “Design, synthesis and biological evaluation of new aryl thiosemicarbazone as antichagasic candidates” (Eur J Med Chem, 2013):
Calls of active or inactive are those of the source. The rule behind the calls is not given here.

Tests used:
Trypanosoma cruzi [1] = assay: Trypanocidal activity against epimastigote stage of Trypanosoma cruzi Y after 72 hrs by MTT assay; type: functional, organism-based
Summary of the method: (§1)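 Log-phase (7-day) Y-strain epimastigotes at 10⁷/mL in LIT medium with 10% fetal calf serum were exposed to DMSO-dissolved compound at 100, 50, 25, 10, 5, 2.5 and 1 µg/mL for 72 h at 28 °C. MTT-PMS was added for 75 min in the dark, then 10% SDS for 30 min. OD was read at 595 nm and percent death determined. IC50 by linear regression of OD. Triplicates, Probit analysis.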

[2] = molecular target: Cruzipain (Trypanosoma cruzi) (UniProt P25779); assay: Inhibition of Trypanosoma cruzi cruzain expressed in Escherichia coli DH5-alpha using Bz-Phe-Arg-AMC as substrate at 10 uM preincubated for 5 mins followed by substrate addition measured for 5 mins by spectrofluorimetric analysis relative to control
Cruzipain (Trypanosoma cruzi), sequence (P25779 123-467 limits assumed): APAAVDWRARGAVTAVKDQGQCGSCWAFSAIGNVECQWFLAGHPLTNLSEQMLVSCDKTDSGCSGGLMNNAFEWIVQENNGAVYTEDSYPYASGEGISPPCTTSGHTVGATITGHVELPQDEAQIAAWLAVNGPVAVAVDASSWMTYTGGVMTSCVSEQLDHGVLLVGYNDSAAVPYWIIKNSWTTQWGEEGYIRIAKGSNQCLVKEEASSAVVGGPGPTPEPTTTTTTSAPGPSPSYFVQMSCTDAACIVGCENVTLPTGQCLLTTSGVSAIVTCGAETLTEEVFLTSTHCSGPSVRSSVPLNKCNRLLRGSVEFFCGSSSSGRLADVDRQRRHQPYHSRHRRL
Summary of the method: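 Recombinant cruzain at 0.23 nM in pH 6.5 buffer (50 mM Na2PO4, 2.5 mM EDTA), preincubated 5 min with or without inhibitor at a single 10 µM concentration. Bz-Phe-Arg-AMC was then added (stock 170 µM). Fluorescence was read at ex 380/em 460 nm, 37 °C, under magnetic stirring, for 5 min. Triplicate measurements.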

Mus musculus [3] = assay: Mutagenicity in Swiss albino mouse at 250 mg/kg after 30 hrs by micronucleus test; type: toxicity, organism-based; design: dose 250 mg/kg; settings: in vivo
Summary of the method: (§2)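 Swiss albino mice (~30 g) were dosed by gavage at 50, 100 or 250 mg/kg bwt. Negative control received 1% CMC/0.2% Tween 40 aqueous solution by gavage; a water-only group set basal frequency. Tail blood was taken 30 h after treatment onto acridine orange slides and held ≥24 h at -20 °C in the dark. Micronuclei were counted per 1,000 reticulocytes per animal by fluorescence microscopy. Values are arithmetic means compared by one-way ANOVA/Tukey (P < 0.05).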

Mus musculus [4] = assay: Mutagenicity in Swiss albino mouse at 100 mg/kg after 30 hrs by micronucleus test; type: toxicity, organism-based; design: dose 100 mg/kg; settings: in vivo; summary of the method: as §2
Trypanosoma cruzi [5] = assay: Potency index, ratio of benznidazole IC50 to compound IC50 for epimastigote stage of Trypanosoma cruzi Y; type: functional
Trypanosoma cruzi [6] = assay: Trypanocidal activity against epimastigote stage of Trypanosoma cruzi Y at 5 ug/mL after 72 hrs by MTT assay relative to control; type: functional; summary of the method: as §1
Trypanosoma cruzi [7] = assay: Trypanocidal activity against epimastigote stage of Trypanosoma cruzi Y at 50 ug/mL after 72 hrs by MTT assay relative to control; type: functional; summary of the method: as §1
[8] = Trypanosoma cruzi, Y, 72 h, read-out: IC50

| Structure (SMILES) | IC50 (Trypanosoma cruzi [1]; [8]) [µM] | inhibition [2] | Activity (Mus musculus [4]) | further results |
| --- | --- | --- | --- | --- |
| C/C(=N\N=C(/N)S)c1ccccc1 [PHENYL(METHYL)THIOSEMICARBAZONE] | 195 | inactive | – | – |
| NC(=S)N/N=C(\CO)c1ccc([N+](=O)[O-])cc1 | 37.7 | 10% | Non-toxic | Activity (Mus musculus [3]): Non-toxic |
| C/C(=N\NC(N)=S)c1ccc([N+](=O)[O-])c(N)c1 | 239 | 65% | – | – |
| Br.NC/C(=N\NC(N)=S)c1ccc([N+](=O)[O-])cc1 | 6.3 | 20% | Non-toxic | Activity (Mus musculus [3]): Non-toxic; Ratio IC50 (Trypanosoma cruzi [5]): 5 |
| C/C(=N\NC(N)=S)c1ccc(N)cc1 | > 480 | 25% | – | – |
| NC(=S)N/N=C(\COC(=O)CCC(=O)O)c1ccc([N+](=O)[O-])cc1 | 116 | 10% | – | – |
| C/C(=N\NC(N)=S)c1cccc(N)c1 | > 480 | inactive | – | – |
| C/C(=N\NC(N)=S)c1ccc(N)c([N+](=O)[O-])c1 | – | 55% | – | IC50 (Trypanosoma cruzi [1]): Not Active |
| C/C(=N\NC(N)=S)c1cccc([N+](=O)[O-])c1 | > 420 | 5% | – | inhibition at 5 µg/mL (Trypanosoma cruzi [6]): 3% |
| NC(=S)N/N=C(\CNC(=O)CCC(=O)O)c1ccc([N+](=O)[O-])cc1 | 12 | 50% | Non-toxic | Activity (Mus musculus [3]): Non-toxic |
| NC/C(=N\NC(N)=S)c1ccccc1 | > 409 | inactive | – | – |
| O=C(Cn1ccnc1[N+](=O)[O-])NCc1ccccc1 [BENZNIDAZOLE] | 34.6 | – | Toxic | – |
| NC/C(=N\NC(N)=S)c1cccc([N+](=O)[O-])c1 | > 299 | inactive | – | inhibition at 50 µg/mL (Trypanosoma cruzi [7]): 3% |
